Source: ChEMBL document CHEMBL1137826, “A new class of acyclic 2-alkyl-1,1,2-triaryl (Z)-olefins as selective cyclooxygenase-2 inhibitors” (J Med Chem, 2004)

How the values were obtained:
Rattus norvegicus [1] = test: Percent inhibition of 4% sodium chloride-induced abdominal constriction in rat after 30 min of 5 mg/kg oral dose of the compound; type: functional; settings: Abdomen, 0.5 h
Method in brief: (§1)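 Test compound given to rats orally at 5 mg/kg before 4% NaCl-induced writhing (abdominal constriction).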

Rattus norvegicus [2] = test: Percent inhibition of 4% sodium chloride-induced abdominal constriction in rat after 60 min of 5 mg/kg oral dose of the compound; type: functional; settings: Abdomen, 1 h; method in brief: as §1
[3] = biological target: T1, Prostaglandin G/H synthase 1 (Ovis aries, UniProt P05979); test: In vitro inhibition of ovine prostaglandin G/H synthase 1
T1 sequence (P05979 whole entry): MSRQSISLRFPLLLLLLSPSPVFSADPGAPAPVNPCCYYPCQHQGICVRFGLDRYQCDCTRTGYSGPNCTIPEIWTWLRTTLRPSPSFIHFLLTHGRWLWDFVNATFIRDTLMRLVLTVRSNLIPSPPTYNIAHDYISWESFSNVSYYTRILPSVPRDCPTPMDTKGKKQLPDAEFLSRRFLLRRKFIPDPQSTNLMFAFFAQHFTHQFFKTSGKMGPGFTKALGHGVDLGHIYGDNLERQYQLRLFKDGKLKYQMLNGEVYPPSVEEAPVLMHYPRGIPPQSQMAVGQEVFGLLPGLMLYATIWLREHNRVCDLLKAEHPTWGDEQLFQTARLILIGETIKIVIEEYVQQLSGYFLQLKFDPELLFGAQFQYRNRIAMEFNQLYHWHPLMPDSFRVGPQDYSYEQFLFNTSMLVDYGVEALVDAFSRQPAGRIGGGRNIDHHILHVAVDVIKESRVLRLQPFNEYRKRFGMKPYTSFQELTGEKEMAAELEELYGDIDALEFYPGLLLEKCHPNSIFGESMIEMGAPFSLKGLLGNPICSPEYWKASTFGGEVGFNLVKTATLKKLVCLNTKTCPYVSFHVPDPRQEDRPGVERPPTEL

[4] = biological target: T2, Prostaglandin G/H synthase 2 (Rattus norvegicus) (UniProt P35355)
T2 sequence (whole entry): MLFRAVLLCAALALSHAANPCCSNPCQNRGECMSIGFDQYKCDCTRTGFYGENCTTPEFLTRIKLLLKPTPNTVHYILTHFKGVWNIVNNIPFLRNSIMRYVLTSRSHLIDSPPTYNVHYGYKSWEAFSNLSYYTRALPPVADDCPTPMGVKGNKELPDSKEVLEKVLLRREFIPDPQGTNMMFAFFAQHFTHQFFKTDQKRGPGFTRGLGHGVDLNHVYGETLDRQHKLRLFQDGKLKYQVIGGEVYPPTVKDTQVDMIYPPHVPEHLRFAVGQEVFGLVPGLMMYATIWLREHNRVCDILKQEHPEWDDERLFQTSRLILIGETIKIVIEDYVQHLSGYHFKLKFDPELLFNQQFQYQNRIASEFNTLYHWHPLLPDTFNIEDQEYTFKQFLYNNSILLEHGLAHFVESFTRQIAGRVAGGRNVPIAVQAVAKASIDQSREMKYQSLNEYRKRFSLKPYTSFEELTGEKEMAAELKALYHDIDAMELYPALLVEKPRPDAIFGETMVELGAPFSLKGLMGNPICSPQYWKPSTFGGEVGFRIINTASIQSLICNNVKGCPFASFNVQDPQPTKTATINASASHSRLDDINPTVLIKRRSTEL

Rattus norvegicus [5] = organism: Rattus norvegicus; test: animal or person; settings: Abdomen, po, 0.5 h, read-out: Inhibition

| SMILES | inhibition in vivo at 5 mg/kg (Rattus norvegicus [1]) [%] | inhibition in vivo at 5 mg/kg (Rattus norvegicus [2]) [%] | IC50 [3] [µM] | ID50 [4] [mg/kg] | inhibition in vivo at 50 mg/kg (Rattus norvegicus [5]) [%] |
| --- | --- | --- | --- | --- | --- |
| CC/C(=C(\c1ccccc1)c1ccc(S(C)(=O)=O)cc1)c1ccc(OC(C)=O)cc1 | 60 | 57.5 | 0.25 | 1.3 |  |
| CCCC/C(=C(\c1ccccc1)c1ccc(S(C)(=O)=O)cc1)c1ccccc1 |  |  | 30 |  |  |
| CCC/C(=C(\c1ccccc1)c1ccc(S(C)(=O)=O)cc1)c1ccccc1 |  |  | > 100 |  |  |
| Cc1ccc(-c2cc(C(F)(F)F)nn2-c2ccc(S(N)(=O)=O)cc2)cc1 [CELECOXIB] |  |  |  |  | 69.3 |
| CC/C(=C(\c1ccccc1)c1ccc(S(C)(=O)=O)cc1)c1ccccc1 | 38.8 | 50 | > 100 | 1.9 |  |
| CCCC/C(=C(\c1ccccc1)c1ccc(S(C)(=O)=O)cc1)c1ccc(OC(C)=O)cc1 |  |  | > 100 |  |  |
| CCCCCC/C(=C(\c1ccccc1)c1ccc(S(C)(=O)=O)cc1)c1ccccc1 | 33.3 | 35.4 | > 100 | 1.1 |  |
| CCCCCCCC/C(=C(\c1ccccc1)c1ccc(S(C)(=O)=O)cc1)c1ccccc1 |  |  | > 100 |  |  |
